In assay [1] the target is Human immunodeficiency virus type 1 protease (Human immunodeficiency virus 1, UniProt Q72874). The experiment in a line: In vitro inhibitory activity against HIV-1 Protease. The method in brief: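 Recombinant HIV-1 PR expressed in E. coli (pET9c-PR). Fluorogenic DABCYL-γ-abu-[…]EDANS substrate 5.2 μM, enzyme 7.5 nM, in 100 mM sodium acetate, 1 mM EDTA, 1 M NaCl, pH 4.7, 30 °C, 3% DMSO final. Fluorescence read at ex 340/em 490 nm. IC50 fitted from % inhibition across 0.5–28 μM inhibitor. Ki derived by Zhang's method using 1.88–28 nM enzyme.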

Assay [2] concerns the target Human immunodeficiency virus type 1 protease (Human immunodeficiency virus 1) (UniProt Q72874). The experiment in a line: Dimerization inhibition against HIV-1 Protease. The method in brief:
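Recombinant HIV-1 PR expressed in E. coli (pET9c-PR). Hydrolysis of DABCYL-γ-abu-[…]EDANS (5.2 μM) was followed by fluorescence (ex 340/em 490 nm) in 100 mM sodium acetate, 1 mM EDTA, 1 M NaCl, pH 4.7, 30 °C, with 3% DMSO final. Initial rates were taken at ≥7 enzyme levels (1.88–28 nM) per inhibitor concentration. Kic/Kid were obtained by Zhang's method from [E]0/√vi vs √vi plots.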

Assay [3] shares this target. The experiment in a line: Competitive inhibition against HIV-1 Protease.
Assay [4] has the same target. The experiment in a line: Inhibitory activity against HIV-1 Protease at 14 uM.
For assay [5] the target is unchanged. The experiment in a line: Inhibitory activity against HIV-1 Protease at 28 uM.
For assay [6] the target is unchanged. The experiment in a line: In vitro inhibitory activity against HIV-1 Protease; No inhibition.

By IC50 is commonly meant the concentration at which inhibition is half-maximal. Higher therefore signals lower potency. What is called inhibition is the percentage by which the read-out fell short of the control. A low value points to little suppression.

Activity calls are given as the source filed them. No cut-off for these calls is given here. Residues, ends and D or L forms follow the SMILES beside them. *: point of attachment. X1 = CC(C)CCC[C@@H](C)[C@H]1CCC2C3CC=C4C[C@H](SC[C@@H]5CCN6CC[C@@H](CSCC(=O)*)NC6=N5)CC[C@]4(C)C3CC[C@@]21C; X3 = CC(C)(C)[Si](OC[C@@H]1CCN2CC[C@@H](COC(=O)CCCCC(=O)*)NC2=N1)(c1ccccc1)c1ccccc1; X5 = CC(C)(C)[Si](OC[C@@H]1CCN2CC[C@@H](CNC(=O)CCCCC(=O)*)NC2=N1)(c1ccccc1)c1ccccc1; X2 = CC(C)(C)[Si](OCC1CCN2CCC(CSCC(=O)*)NC2=N1)(c1ccccc1)c1ccccc1; X4 = O=C(CCCCC(=O)*)OC[C@@H]1CCN2CC[C@@H](CO)N=C2N1; X6 = O=C(CCCCC(=O)*)NC[C@@H]1CCN2CC[C@@H](CO)N=C2N1; OBn = c1ccc(CO*)cc1; Bn = c1ccc(C*)cc1

In the case of `CC(C)C[C@H](NC(=O)[C@@H](NC(=O)[C@H](C)NC(=O)CNC(=O)CSCC1CCN2CCC(CO[Si](c3ccccc3)(c3ccccc3)C(C)(C)C)N=C2N1)[C@@H](C)OCc1ccccc1)C(=O)N[C@@H](CC(N)=O)C(=O)N[C@@H](Cc1ccccc1)C(=O)OCc1ccccc1` (stereo in doubt; 6'(R,R)) [listing 1 of 2 here], the IC50 in assay [1] was determined as 2 µM.

Compound `CC[C@H](C)[C@H](NC(=O)[C@H](C)NC(=O)CSCC1CCN2CCC(CO[Si](c3ccccc3)(c3ccccc3)C(C)(C)C)N=C2N1)C(=O)N[C@H](C(=O)N[C@@H](CC(C)C)C(=O)N[C@@H](Cc1c[nH]c2ccccc12)C(=O)OC)[C@@H](C)OCc1ccccc1` (some centres undefined) (X2-AIT(Bn)LW-OMe) came in with a Kid in assay [2] of 6.5 µM. For the same compound, in assay [1], the IC50 is 5 µM.

In assay [2], `CC(C)C[C@H](NC(=O)[C@@H](NC(=O)[C@H](C)NC(=O)CNC(=O)CSCC1CCN2CCC(CO[Si](c3ccccc3)(c3ccccc3)C(C)(C)C)N=C2N1)[C@@H](C)OCc1ccccc1)C(=O)N[C@@H](CC(N)=O)C(=O)N[C@@H](Cc1ccccc1)C(=O)OCc1ccccc1` (stereo in doubt; 6'(R,R)) [listing 2 of 2 here] yielded a Kid of 0.15 µM.

On to `CC(C)C[C@H](NC(=O)[C@@H](NC(=O)[C@H](C)NC(=O)CNC(=O)CSCC1CCN2CCC(CO[Si](c3ccccc3)(c3ccccc3)C(C)(C)C)N=C2N1)[C@@H](C)OCc1ccccc1)C(=O)N[C@@H](CC(N)=O)C(=O)N[C@@H](Cc1ccccc1)C(=O)OCc1ccccc1` (stereo in doubt; 6 (S,S)) [listing 1 of 2 here], for which the Kid in assay [2] came out at 0.15 µM.

Turning to `CC(C)CCC[C@@H](C)[C@H]1CCC2C3CC=C4C[C@H](SC[C@@H]5CCN6CC[C@@H](CSCC(=O)NCC(=O)N[C@@H](C)C(=O)N[C@H](C(=O)N[C@@H](CC(C)C)C(=O)N[C@@H](CC(N)=O)C(=O)N[C@@H](Cc7ccccc7)C(=O)OCc7ccccc7)[C@@H](C)OCc7ccccc7)NC6=N5)CC[C@]4(C)C3CC[C@@]21C` (some centres undefined) (X1-GAT(Bn)LNF-OBn), in assay [3], the Kic came to 0.4 µM. This compound came in with a Kid in assay [2] of 0.4 µM. This compound also displayed an IC50 in assay [1] of 3 µM.

For `COC(=O)[C@H](Cc1ccccc1)NC(=O)[C@H](CC(N)=O)NC(=O)[C@H](CC(C)C)NC(=O)[C@@H](NC(=O)[C@H](C)NC(=O)CCCCC(=O)OC[C@@H]1CCN2CC[C@@H](CO)N=C2N1)[C@@H](C)O` (X4-ATLNF-OMe), the inhibition in assay [4] is 28%.

Compound `CC(C)C[C@H](NC(=O)[C@@H](NC(=O)[C@H](C)NC(=O)CNC(=O)CSCC1CCN2CCC(CO[Si](c3ccccc3)(c3ccccc3)C(C)(C)C)N=C2N1)[C@@H](C)OCc1ccccc1)C(=O)N[C@@H](CC(N)=O)C(=O)N[C@@H](Cc1ccccc1)C(=O)OCc1ccccc1` (stereo in doubt; 6 (S,S)) [listing 2 of 2 here] gave an IC50 in assay [1] of 1.6 µM.

Regarding `CC(C)C[C@H](NC(=O)[C@@H](NC(=O)[C@H](C)NC(=O)CNC(=O)CSCC1CCN2CCC(CO[Si](c3ccccc3)(c3ccccc3)C(C)(C)C)N=C2N1)[C@@H](C)OCc1ccccc1)C(=O)N[C@@H](CC(N)=O)C(=O)N[C@@H](Cc1ccccc1)C(=O)O` (some centres undefined) (X2-GAT(Bn)LNF-OH), in assay [1], it took 11 µM to reach half-maximal inhibition (IC50).

Turning to `CC[C@H](C)[C@H](NC(=O)CNC(=O)CSCC1CCN2CCC(CO[Si](c3ccccc3)(c3ccccc3)C(C)(C)C)N=C2N1)C(=O)N[C@@H](COCc1ccccc1)C(=O)N[C@@H](Cc1ccc(OCc2ccccc2)cc1)C(=O)N[C@@H](CC(N)=O)C(=O)N[C@@H](CC(C)C)C(=O)OC` (some centres undefined) (X2-GIS(Bn)Y(Bn)NL-OMe), the Kid in assay [2] turned out to be 0.29 µM. This compound showed an IC50 in assay [1] of 3.3 µM.

In the case of `COC(=O)[C@H](Cc1ccccc1)NC(=O)[C@H](CC(N)=O)NC(=O)[C@H](CC(C)C)NC(=O)[C@@H](NC(=O)[C@H](C)NC(=O)CCCCC(=O)OC[C@@H]1CCN2CC[C@@H](CO[Si](c3ccccc3)(c3ccccc3)C(C)(C)C)N=C2N1)[C@@H](C)O` (X3-ATLNF-OMe), the Kid in assay [2] worked out at 0.55 µM. The IC50 in assay [1] turned out to be 1.9 µM.

In turn, `CC[C@H](C)[C@H](NC(=O)CNC(=O)CSCC1CCN2CCC(CO[Si](c3ccccc3)(c3ccccc3)C(C)(C)C)N=C2N1)C(=O)N[C@@H](CO)C(=O)N[C@@H](Cc1ccc(O)cc1)C(=O)N[C@@H](CC(N)=O)C(=O)N[C@@H](CC(C)C)C(=O)OC` (some centres undefined) (X2-GISYNL-OMe) showed a Kic in assay [3] of 6 µM. This compound returned a half-inhibitory concentration (IC50) in assay [1] of 5 µM.

In turn, `COC(=O)[C@H](Cc1ccccc1)NC(=O)[C@H](CC(N)=O)NC(=O)[C@H](CC(C)C)NC(=O)[C@@H](NC(=O)[C@H](C)NC(=O)CCCCC(=O)NC[C@@H]1CCN2CC[C@@H](CO[Si](c3ccccc3)(c3ccccc3)C(C)(C)C)N=C2N1)[C@@H](C)O` (X5-ATLNF-OMe) registered an inhibition in assay [5] of 28%.

Consider `COC(=O)[C@H](Cc1ccccc1)NC(=O)[C@H](CC(N)=O)NC(=O)[C@H](CC(C)C)NC(=O)[C@@H](NC(=O)[C@H](C)NC(=O)CCCCC(=O)NC[C@@H]1CCN2CC[C@@H](CO)N=C2N1)[C@@H](C)O` (X6-ATLNF-OMe), for which the NI result in assay [6] is “inactive”.

For the origin of these results see ChEMBL document CHEMBL1145908 (J Med Chem, 2003).
